Measured values published in ChEMBL document CHEMBL3232791, “Synthesis and antibacterial evaluation of amino acid-antibiotic conjugates” (2014).

Key:
Type in all cases: functional
Staphylococcus aureus [1] = assay: Antibacterial activity against Staphylococcus aureus RN4220 assessed as growth inhibition at 8 ug/ml after 16 hrs by spectrophotometric analysis; conditions: RN4220, 16 h, read-out: GI
Procedure, shortened: (§1)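 Growth inhibition read as OD600 on 300 µL culture samples, with untreated control cultures taken as maximum growth. Percent inhibition = (OD600 control − OD600 treated) × 100 / OD600 control. Parent antibiotics and their conjugates were run in parallel at three concentrations per compound, in biological duplicate.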

Bacillus subtilis [2] = assay: Antibacterial activity against Bacillus subtilis 168 assessed as growth inhibition at 0.2 ug/ml after 16 hrs by spectrophotometric analysis; conditions: subsp. subtilis str. 168, 16 h, read-out: GI; procedure, shortened: as §1
Bacillus subtilis [3] = assay: Antibacterial activity against Bacillus subtilis 168 assessed as growth inhibition at 0.4 ug/ml after 16 hrs by spectrophotometric analysis; conditions: subsp. subtilis str. 168, 16 h, read-out: GI; procedure, shortened: as §1
Bacillus subtilis [4] = assay: Antibacterial activity against Bacillus subtilis 168 assessed as growth inhibition at 0.1 ug/ml after 16 hrs by spectrophotometric analysis; conditions: subsp. subtilis str. 168, 16 h, read-out: GI; procedure, shortened: as §1
Pseudomonas aeruginosa [5] = assay: Antibacterial activity against Pseudomonas aeruginosa PAO1 assessed as growth inhibition at 40 ug/ml after 16 hrs by spectrophotometric analysis; conditions: PAO1, 16 h, read-out: GI; procedure, shortened: as §1
Staphylococcus aureus [6] = assay: Antibacterial activity against Staphylococcus aureus RN4220 assessed as growth inhibition at 4 ug/ml after 16 hrs by spectrophotometric analysis; conditions: RN4220, 16 h, read-out: GI; procedure, shortened: as §1
Staphylococcus aureus [7] = assay: Antibacterial activity against Staphylococcus aureus RN4220 assessed as growth inhibition at 2 ug/ml after 16 hrs by spectrophotometric analysis; conditions: RN4220, 16 h, read-out: GI; procedure, shortened: as §1
Escherichia coli [8] = assay: Antibacterial activity against Escherichia coli DH5alpha assessed as growth inhibition at 0.0635 ug/ml after 16 hrs by spectrophotometric method; conditions: DH5[alpha], read-out: GI; procedure, shortened: as §1
Escherichia coli [9] = assay: Antibacterial activity against Escherichia coli DH5alpha assessed as growth inhibition at 0.5 ug/ml after 16 hrs by spectrophotometric method; conditions: DH5[alpha], read-out: GI; procedure, shortened: as §1
Escherichia coli [10] = assay: Antibacterial activity against Escherichia coli DH5alpha assessed as growth inhibition at 0.125 ug/ml after 16 hrs by spectrophotometric method; conditions: DH5[alpha], read-out: GI; procedure, shortened: as §1
Pseudomonas aeruginosa [11] = assay: Antibacterial activity against Pseudomonas aeruginosa PAO1 assessed as growth inhibition at 20 ug/ml after 16 hrs by spectrophotometric analysis; conditions: PAO1, 16 h, read-out: GI; procedure, shortened: as §1
Pseudomonas aeruginosa [12] = assay: Antibacterial activity against Pseudomonas aeruginosa PAO1 assessed as growth inhibition at 10 ug/ml after 16 hrs by spectrophotometric analysis; conditions: PAO1, 16 h, read-out: GI; procedure, shortened: as §1
Escherichia coli [13] = assay: Antibacterial activity against Escherichia coli DH5alpha assessed as growth inhibition at 3 ug/ml after 16 hrs by spectrophotometric method; conditions: DH5[alpha], read-out: GI; procedure, shortened: as §1
Staphylococcus aureus [14] = assay: Antibacterial activity against Staphylococcus aureus RN4220 assessed as growth inhibition at 15 ug/ml after 16 hrs by spectrophotometric analysis; conditions: RN4220, 16 h, read-out: GI; procedure, shortened: as §1
Bacillus subtilis [15] = assay: Antibacterial activity against Bacillus subtilis 168 assessed as growth inhibition at 20 ug/ml after 16 hrs by spectrophotometric analysis; conditions: subsp. subtilis str. 168, 16 h, read-out: GI; procedure, shortened: as §1
Staphylococcus aureus [16] = assay: Antibacterial activity against Staphylococcus aureus RN4220 assessed as growth inhibition at 30 ug/ml after 16 hrs by spectrophotometric analysis; conditions: RN4220, 16 h, read-out: GI; procedure, shortened: as §1
Escherichia coli [17] = assay: Antibacterial activity against Escherichia coli DH5alpha assessed as growth inhibition at 0.75 ug/ml after 16 hrs by spectrophotometric method; conditions: DH5[alpha], read-out: GI; procedure, shortened: as §1
Escherichia coli [18] = assay: Antibacterial activity against Escherichia coli DH5alpha assessed as growth inhibition at 1.5 ug/ml after 16 hrs by spectrophotometric method; conditions: DH5[alpha], read-out: GI; procedure, shortened: as §1
Bacillus subtilis [19] = assay: Antibacterial activity against Bacillus subtilis 168 assessed as growth inhibition at 5 ug/ml after 16 hrs by spectrophotometric analysis; conditions: subsp. subtilis str. 168, 16 h, read-out: GI; procedure, shortened: as §1
Bacillus subtilis [20] = assay: Antibacterial activity against Bacillus subtilis 168 assessed as growth inhibition at 10 ug/ml after 16 hrs by spectrophotometric analysis; conditions: subsp. subtilis str. 168, 16 h, read-out: GI; procedure, shortened: as §1
Staphylococcus aureus [21] = assay: Antibacterial activity against Staphylococcus aureus RN4220 assessed as growth inhibition at 60 ug/ml after 16 hrs by spectrophotometric analysis; conditions: RN4220, 16 h, read-out: GI; procedure, shortened: as §1
Staphylococcus aureus [22] = assay: Antibacterial activity against Staphylococcus aureus RN4220 assessed as growth inhibition at 240 ug/ml after 16 hrs by spectrophotometric analysis; conditions: RN4220, 16 h, read-out: GI; procedure, shortened: as §1
Escherichia coli [23] = assay: Antibacterial activity against Escherichia coli DH5alpha assessed as growth inhibition at 40 ug/ml after 16 hrs by spectrophotometric method; conditions: DH5[alpha], read-out: GI; procedure, shortened: as §1
Escherichia coli [24] = assay: Antibacterial activity against Escherichia coli DH5alpha assessed as growth inhibition at 75 ug/ml after 16 hrs by spectrophotometric method; conditions: DH5[alpha], read-out: GI; procedure, shortened: as §1
Staphylococcus aureus [25] = assay: Antibacterial activity against Staphylococcus aureus RN4220 assessed as growth inhibition at 120 ug/ml after 16 hrs by spectrophotometric analysis; conditions: RN4220, 16 h, read-out: GI; procedure, shortened: as §1
Escherichia coli [26] = assay: Antibacterial activity against Escherichia coli DH5alpha assessed as growth inhibition at 50 ug/ml after 16 hrs by spectrophotometric method; conditions: DH5[alpha], read-out: GI; procedure, shortened: as §1

SMILES	inhibition of growth at 8 µg/mL (Staphylococcus aureus [1]) [%]	inhibition of growth at 0.2 µg/mL (Bacillus subtilis [2]) [%]	inhibition of growth at 0.4 µg/mL (Bacillus subtilis [3]) [%]	inhibition of growth at 0.1 µg/mL (Bacillus subtilis [4]) [%]	inhibition of growth at 40 µg/mL (Pseudomonas aeruginosa [5]) [%]	inhibition of growth at 4 µg/mL (Staphylococcus aureus [6]) [%]	inhibition of growth at 2 µg/mL (Staphylococcus aureus [7]) [%]	inhibition of growth at 0.0635 µg/mL (Escherichia coli [8]) [%]	inhibition of growth at 0.5 µg/mL (Escherichia coli [9]) [%]	inhibition of growth at 0.125 µg/mL (Escherichia coli [10]) [%]	inhibition of growth at 20 µg/mL (Pseudomonas aeruginosa [11]) [%]	inhibition of growth at 10 µg/mL (Pseudomonas aeruginosa [12]) [%]	inhibition of growth at 60 µg/mL (Staphylococcus aureus [21]) [%]	inhibition of growth at 240 µg/mL (Staphylococcus aureus [22]) [%]	inhibition of growth at 40 µg/mL (Escherichia coli [23]) [%]	inhibition of growth at 75 µg/mL (Escherichia coli [24]) [%]	inhibition of growth at 120 µg/mL (Staphylococcus aureus [25]) [%]	inhibition of growth at 50 µg/mL (Escherichia coli [26]) [%]	also measured
C[C@H](NC(=O)OCc1ccccc1)C(=O)N1CCN(c2cc3c(cc2F)c(=O)c(C(=O)O)cn3C2CC2)CC1	55.8	42.3	91.9	12.6	58.2	46.1	23.2	-0.72	-1.86	-2.93	-2.13	-13.3							
CCn1cc(C(=O)O)c(=O)c2cc(F)c(N3CCNCC3)cc21 [NORFLOXACIN]					89.1						90.5	81.1	81						inhibition of growth at 3 µg/mL (Escherichia coli [13]): 80.8%; inhibition of growth at 15 µg/mL (Staphylococcus aureus [14]): 63.9%; inhibition of growth at 20 µg/mL (Bacillus subtilis [15]): 92.2%; inhibition of growth at 30 µg/mL (Staphylococcus aureus [16]): 73.5%; inhibition of growth at 0.75 µg/mL (Escherichia coli [17]): 55.3%; inhibition of growth at 1.5 µg/mL (Escherichia coli [18]): 72.8%; inhibition of growth at 5 µg/mL (Bacillus subtilis [19]): 90.7%; inhibition of growth at 10 µg/mL (Bacillus subtilis [20]): 91.9%
O=C(NCCCC[C@H](NC(=O)OCc1ccccc1)C(=O)N1CCN(c2cc3c(cc2F)c(=O)c(C(=O)O)cn3C2CC2)CC1)OCc1ccccc1	62.9	12.7	40.4	9.59	84.2	51.6	39.3	-0.2	38.9	4.12	89.7	87.1							
Nc1ccc(S(=O)(=O)Nc2ncccn2)cc1 [SULFADIAZINE]													-6.47	18.1	2.66	6.44	2.17	8.11	
O=C(C[C@H](NC(=O)OCc1ccccc1)C(=O)Nc1ccc(S(=O)(=O)Nc2ncccn2)cc1)OCc1ccccc1													-17.6	3.48	4.72	4.72	-2.44	3.75	
C[C@H](NC(=O)OCc1ccccc1)C(=O)Nc1ccc(S(=O)(=O)Nc2ncccn2)cc1													-9.96	1.07	2.13	-0.65	-9.38	-0.61	
O=C(N[C@@H](Cc1ccccc1)C(=O)Nc1ccc(S(=O)(=O)Nc2ncccn2)cc1)OCc1ccccc1													-8.23	29.1	0.39	3.46	18.2	0.05	
O=C(O)c1cn(C2CC2)c2cc(N3CCNCC3)c(F)cc2c1=O [CIPROFLOXACIN]	75.3		94.3	30.4	89.8	63.9	48.4	32.5	77	52.3	91	91.8							
CCn1cc(C(=O)O)c(=O)c2cc(F)c(N3CCN(C(=O)C(C)NC(=O)OCc4ccccc4)CC3)cc21 (stereo not given)					25.8						-19.8	-25.7	86.1						inhibition of growth at 3 µg/mL (Escherichia coli [13]): 0.77%; inhibition of growth at 15 µg/mL (Staphylococcus aureus [14]): 51.5%; inhibition of growth at 20 µg/mL (Bacillus subtilis [15]): 90.3%; inhibition of growth at 30 µg/mL (Staphylococcus aureus [16]): 77.9%; inhibition of growth at 0.75 µg/mL (Escherichia coli [17]): -4.73%; inhibition of growth at 1.5 µg/mL (Escherichia coli [18]): 1.25%; inhibition of growth at 5 µg/mL (Bacillus subtilis [19]): 92.3%; inhibition of growth at 10 µg/mL (Bacillus subtilis [20]): 91.4%
O=C(NCC(=O)N1CCN(c2cc3c(cc2F)c(=O)c(C(=O)O)cn3C2CC2)CC1)OCc1ccccc1	70.8	16.2	94.2	18.5	45	50.3	45.7	1.86	2.25	-2.17	-1.56	-14							
